Source: PubChem BioAssay (The Scripps Research Institute Molecular Screening Center)
TAAR1 antagonist: human TAAR1 antagonists, primary screen, Fluo-8 calcium fluorescence, CHO RD-HGA16 cells. Trace amine-associated receptor 1 (Homo sapiens), Q96RJ0. antagonist. inhibition, % at 3 µM. actives 1.5% (n = 360,000). AID 624466, 2012;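 active = inhibition above a per-plate cutoff, the mean inhibition of test compounds on that plate plus 3 SD, cut at about 49% in these data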;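 also: 0% = DMSO plus EC80 beta-PEA response and 100% = DMSO alone without agonist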
Target sequence (Q96RJ0 whole entry, looked up): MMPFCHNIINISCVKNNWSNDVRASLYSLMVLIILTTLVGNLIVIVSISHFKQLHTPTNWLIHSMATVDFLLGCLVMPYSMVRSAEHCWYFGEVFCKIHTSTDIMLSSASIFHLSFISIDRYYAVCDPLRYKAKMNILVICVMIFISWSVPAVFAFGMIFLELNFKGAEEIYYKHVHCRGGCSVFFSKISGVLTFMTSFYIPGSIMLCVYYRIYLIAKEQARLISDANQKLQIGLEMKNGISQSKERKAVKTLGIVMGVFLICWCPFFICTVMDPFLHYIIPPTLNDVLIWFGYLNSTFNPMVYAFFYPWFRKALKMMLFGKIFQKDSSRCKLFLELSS
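Assay system: RD-HGA16 CHO cells with stable hTAAR1 and Gα16 / Reagent: EC80 β-phenethylamine stimulus / Doses: 3 µM, single point / Timing: dye loading 75 min at 37 °C, then 30 min room temperature / Measured by: Fluo-8 intracellular calcium dye fluorescence, real-time kinetic reads / Controls: vehicle wells and EC80 agonist wells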
rCAG binder: binders of r(CAG) RNA repeats, primary screen, biochemical, fluorescence; r(CAG) RNA repeat, TO-PRO-1 dye displacement fluorescence; actives 1.3% (n = 370,000); inhibition, % at 3 µM;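 active = inhibition above the plate cutoff, the mean of all test compounds on that plate plus 3 SD, cut at about 35% in these data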;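 also: 0% = DMSO alone and 100% = 100 µM mitoxantrone as full dye displacement; higher means more dye released from RNA so lower well fluorescence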
NS3 helicase inh: inhibitors of HCV NS3 helicase, primary screen, biochemical, Cy5 molecular beacon fluorescence. Hepatitis C virus NS3 helicase. NS3 helicase DNA unwinding. inhibition, % at 10.9 µM. actives 0.56% (n = 290,000). AID 1800, 2009;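 active = inhibition above the mean of all tested compounds plus 3 SD, set per campaign, cut at about 35% in these data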;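 also: 0% = DMSO wells and 100% = thioflavine S control wells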
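Compound dosing – single dose, 10.9 µM nominal final, DMSO 0.8% final · System – NS3 helicase fragment of HCV · Buffer or medium – MOPS pH 6.5, MgCl2, DTT, Tween20, BSA · Signal – Cy5 beacon fluorescence read at start and 1 h · Also added – annealed dual-labelled DNA beacon duplex, ATP-started · Schedule – 1 h at 25 °C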
TAAR1 ag: human TAAR1 agonists, primary screen, Fluo-8 calcium fluorescence, CHO RD-HGA16 cells | vehicle wells 0%, saturating PEA agonist 100% | activation, % at 3 µM | actives 0.99% (n = 360,000) | AID 624467, 2012;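 active = activation above the mean activation of all test compounds in the run plus 3 SD, cut at about 38% in these data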
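Repeats: no replicates (n 1) | Material: CHO-derived RD-HGA16 cells with stable Gα16 and human TAAR1 | Technique: Kinetic Fluo-8 calcium fluorescence | Schedule: 17-24 h seeding, 75 min 37 °C dye, 30 min RT | Evaluation: % activation from peak over basal fluorescence ratio, DMSO-to-PEA scaled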
core dimer inh: inhibitors of HCV core protein dimerization, primary screen, biochemical, TR-FRET, high-throughput; TR-FRET GST/Flag-core106 dimerization, 1536-well; inhibition, % at 5 µM; actives 0.33% (n = 300,000);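 active = inhibition above the mean of all tested compounds plus 3 SD, set per screening campaign, cut at about 45% in these data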
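Material: Tagged HCV core106 pair (GST and Flag) | Amount: GST-core106 13.5 nM, Flag-core106 17 nM | Medium: KF-containing HEPES buffer, pH 7.45, DTT, CHAPS, BSA | Reagent: Eu donor and XL665 acceptor anti-tag antibodies | Schedule: 4 h at 22.5 °C | Technique: Time-resolved FRET, ex 340 nm, em 617 and 671 nm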
TAAR1 nonsel count: nonselective antagonists in TAAR1 counter-screen cells, counter-screen for hTAAR1 antagonist project, cell-based, fluorescence, calcium | shares compounds with TAAR1 antagonist | counterscreen cell line, antagonist mode | inhibition, % at 3 µM | actives 77% (n = 2,400) | AID 651780, 2012; in the data active = inhibition above about 22%;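 also: CHO-Ga16 host cells stimulated with ATP at an EC80 level; 0% = agonist EC80 plus vehicle and 100% = vehicle without agonist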
TAAR1 antag conf: human TAAR1 antagonists, retest of hits, confirmation, cell-based, fluorescence; actives 40% (n = 2,400); AID 651785, 2012; TAAR1-expressing cells, fluorescence antagonist read-out; inhibition, % at 3 µM; shares compounds with TAAR1 antagonist; in the data active = inhibition above about 49%;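 also: CHO-Ga16 host cells challenged with agonist PEA near its EC80; 0% = agonist at EC80 plus vehicle and 100% = vehicle with no agonist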
Ga16 nonsel ag: calcium activation in Ga16-expressing cells, counter-screen for TAAR1 antagonist project, cell-based, fluorescence. shares compounds with TAAR1 antagonist. agonist counterscreen. activation, % at 3 µM. actives 18% (n = 2,400). AID 651953, 2012; in the data active = activation above about 12%;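 also: 0% = vehicle wells and 100% = saturating stimulus response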
TAAR1 ag counter: TAAR1 activation by candidate antagonists – cell-based, fluorescence, counter-screen for TAAR1 antagonist project. shares compounds with TAAR1 antagonist. hTAAR1 cell line, agonist mode. activation, % at 3 µM. actives 2% (n = 2,400). AID 651955, 2012; in the data active = activation above about 37%;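 also: CHO cells stably expressing TAAR1 with calcium dye readout; 0% = DMSO vehicle and 100% = full agonist response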
* marks the source's active call; other numbers are inactive results; . = no result given. This is a sample that favours compounds with a hit; in the whole collection about 3.7% have one here.

SMILES	TAAR1 antagonist	rCAG binder	NS3 helicase inh	TAAR1 ag	core dimer inh	TAAR1 nonsel count	TAAR1 antag conf	Ga16 nonsel ag	TAAR1 ag counter
CCN1C(=O)C(=C2C=C(C)N(Cc3ccco3)C(C)=C2)C(=O)N(CC)C1=S	-7	0	-1	30	11	.	.	.	.
CCC(c1nnnn1Cc1ccccc1)N1CCC(n2c(=O)[nH]c3ccccc32)CC1 (stereo not given)	72*	0	.	24	.	35*	56*	11	14
COC(=O)C1=C(c2ccc(OCc3ccccc3)cc2)C[C@@H]2CC[C@H]1N2C	2	-4	.	7	.	.	.	.	.
COC(=O)C1=C(c2ccc(F)cc2OCc2ccccc2)C[C@@H]2CC[C@H]1N2C(=O)NCc1ccc(OC)cc1	62*	-1	.	13	.	21	45	4	4
CC(C)NC1(c2ccccc2)CCCCC1	-15	4	.	5	.	.	.	.	.
COc1ccccc1-n1c(O)c(C=NCc2ccc3c(c2)OCO3)c(=O)[nH]c1=O	0	6	0	11	0	.	.	.	.
Cc1nc2ccccc2c(=O)n1-c1ccc(-c2ccccc2)cc1	50*	-2	-4	12	-1	23*	48	6	10
CCCCn1nnnc1C(CCc1ccccc1)N1CCC(n2c(=O)[nH]c3ccccc32)CC1 (stereo not given)	67*	4	.	11	.	19	45	7	27
CCCCn1nnnc1C(CCSC)N1CCC(n2c(=O)[nH]c3ccccc32)CC1 (stereo not given)	65*	1	.	17	.	29*	54*	10	27
O=C1NC(=O)C(Cc2ccccc2)(Cc2ccccc2)C(=O)N1Cc1ccccc1	60*	1	.	0	.	13	35	1	4
CCC1C=CC=CC[C@H](C)[C@@H](O)[C@](C)(O)C(=O)[C@@H](C)[C@H](O)[C@@H](C)C(=O)[C@H](C)[C@@H](O)[C@H](C)C=CC(=O)OC2[C@@H](C)C(CC1)OC1(CC[C@@H](C)C(C[C@H](C)O)O1)[C@@H]2C (stereo not given in full)	.	.	.	.	-9	.	.	.	.
O=P(Nc1cccc(F)c1)(Oc1ccccc1F)Oc1ccccc1F	90*	-5	-14	3	0	29*	67*	11	9
Cc1ccc(-n2c(C)nc3ccccc3c2=O)cc1C	-5	-4	-6	15	-6	.	.	.	.
O=C(N/N=C/c1c(O)n(CCc2ccccc2)c(=O)[nH]c1=O)c1ccncc1	-23	27	13	5	-3	.	.	.	.
COc1cccc(N=Cc2c(O)n(Cc3ccco3)c(=O)[nH]c2=O)c1	3	9	17	4	8	.	.	.	.
CCC(c1nnnn1-c1ccc(OC)cc1)N1CCC(n2c(=O)[nH]c3ccccc32)CC1 (stereo not given)	36	1	.	14	.	.	.	.	.
CCC(C)N1C(=O)NC(=O)C2(Cc3c(ccc4ccccc34)N(C)C2)C1=O (stereo not given)	56*	0	8	23	3	33*	52*	9	8
COC(=O)C1=C(c2ccc(F)cc2OCc2ccccc2)C[C@@H]2CC[C@H]1N2C(=O)NCCOc1ccccc1	69*	3	.	11	.	21	41	13*	13
O=C1NCN(c2ccccc2)C12CCN(C(c1cccs1)c1nnnn1Cc1ccccc1)CC2 (stereo not given)	46	5	.	19	.	.	.	.	.
CCC1(NS(=O)(=O)c2ccc(N)cc2)C(=O)N(C)C(=O)N(C)C1=O	-9	-2	.	2	.	.	.	.	.
COc1cccc(NP(=O)(Oc2ccc(Cl)cc2)Oc2ccc(Cl)cc2)c1	59*	2	-7	6	15	14	48	6	11
COc1ccc(-n2c(/C=C/c3ccc(O)c(OC)c3)nc3ccccc3c2=O)cc1	59*	7	-16	7	4	29*	43	7	4
CCn1c(O)c(C=Nc2ccc(N3CCOCC3)c(Br)c2)c(=O)n(CC)c1=S	-2	3	0	19	0	.	.	.	.
COc1ccc(-n2c(/C=C/c3ccc(O)cc3)nc3ccccc3c2=O)cc1	66*	1	-21	8	-5	30*	29	5	3
COc1cccc(C(c2nnnn2-c2c(C)cccc2C)N2CCC(n3c(=O)[nH]c4ccccc43)CC2)c1OC (stereo not given)	31	10	.	1	.	.	.	.	.
COC(=O)C1=C(c2ccccc2OCc2ccccc2)C[C@@H]2CC[C@H]1N2C(=O)NCc1cccc(F)c1	42	3	.	14	.	.	.	.	.
CCOC(=O)CC(SP1(=S)OCC2(CCCCC2)CO1)C(=O)OCC (stereo not given)	58*	0	.	1	.	17	29	4	1
CCC(NC(=O)OCc1ccccc1)P(=O)(Oc1ccccc1)Oc1ccccc1 (stereo not given)	.	-1	.	.	.	.	.	.	.
CN1C2(C)c3ccccc3C1(c1ccccc1)c1ccccc12	-15	1	.	2	.	.	.	.	.
C=C1C(C)C2C(Cc3ccccc3)NC(=O)C23OC(=O)/C=C/C(O)CCCC(C)C/C=C/C3C1O (stereo not given)	70*	1	.	18	.	21	50*	13*	16
